16 compounds from ChEMBL document CHEMBL1149551, “Novel selective PPARdelta agonists: optimization of activity by modification of alkynylallylic moiety” (Bioorg Med Chem Lett, 2007) can be followed below.

In assay [1] the target is T1, Peroxisome proliferator-activated receptor alpha (Homo sapiens, UniProt Q07869).
T1 sequence (Q07869 whole entry): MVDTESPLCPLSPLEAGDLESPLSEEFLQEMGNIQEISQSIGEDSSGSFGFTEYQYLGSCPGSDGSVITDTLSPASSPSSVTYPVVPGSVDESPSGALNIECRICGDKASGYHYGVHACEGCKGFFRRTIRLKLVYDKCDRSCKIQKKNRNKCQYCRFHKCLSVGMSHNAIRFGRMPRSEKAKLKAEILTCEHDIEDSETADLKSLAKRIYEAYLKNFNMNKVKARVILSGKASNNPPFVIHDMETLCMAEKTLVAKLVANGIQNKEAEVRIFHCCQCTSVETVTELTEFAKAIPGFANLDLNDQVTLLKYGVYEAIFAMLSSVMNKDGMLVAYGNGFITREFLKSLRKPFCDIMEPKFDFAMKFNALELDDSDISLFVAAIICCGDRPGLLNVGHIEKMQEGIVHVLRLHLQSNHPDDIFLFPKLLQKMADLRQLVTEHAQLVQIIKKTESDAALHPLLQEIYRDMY
The assay can be described thus: Agonist activity at human PPARalpha by transactivation assay. In kind it is functional.

Assay [2] has as its target T2, Peroxisome proliferator-activated receptor delta (Homo sapiens, UniProt Q03181).
T2 sequence (Q03181 whole entry): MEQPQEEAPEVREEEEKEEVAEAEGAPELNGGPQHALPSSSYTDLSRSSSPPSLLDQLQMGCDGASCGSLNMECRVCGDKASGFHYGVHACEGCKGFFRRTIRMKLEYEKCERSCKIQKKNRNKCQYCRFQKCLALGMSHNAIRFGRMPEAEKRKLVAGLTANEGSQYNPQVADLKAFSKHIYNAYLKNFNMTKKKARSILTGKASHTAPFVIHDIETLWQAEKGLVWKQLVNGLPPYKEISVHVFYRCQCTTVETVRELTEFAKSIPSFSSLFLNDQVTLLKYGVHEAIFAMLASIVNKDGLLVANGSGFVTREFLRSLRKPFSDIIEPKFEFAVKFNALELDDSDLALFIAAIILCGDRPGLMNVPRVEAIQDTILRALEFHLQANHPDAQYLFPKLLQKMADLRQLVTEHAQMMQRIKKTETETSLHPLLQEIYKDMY

Assay [3] addresses T3, Peroxisome proliferator-activated receptor alpha (Homo sapiens) (UniProt Q07869).
T3 sequence (whole entry): T1 sequence (Q07869 whole entry)
The assay is described as follows: Agonist activity at human PPARalpha by transactivation assay relative to NNC 61-4655. Format: functional. The procedure, abridged:
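Transactivation run in at least three separate experiments, each at five or more concentrations from 0.001 to 30 µM. EC50 is the concentration giving half of the compound's own maximal activity, reported as the mean. Efficacy is given relative to the maximal activity of the reference PPARα agonist.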

For assay [4], the target named is T4, Peroxisome proliferator-activated receptor gamma (Homo sapiens, UniProt P37231).
T4 sequence (P37231 whole entry): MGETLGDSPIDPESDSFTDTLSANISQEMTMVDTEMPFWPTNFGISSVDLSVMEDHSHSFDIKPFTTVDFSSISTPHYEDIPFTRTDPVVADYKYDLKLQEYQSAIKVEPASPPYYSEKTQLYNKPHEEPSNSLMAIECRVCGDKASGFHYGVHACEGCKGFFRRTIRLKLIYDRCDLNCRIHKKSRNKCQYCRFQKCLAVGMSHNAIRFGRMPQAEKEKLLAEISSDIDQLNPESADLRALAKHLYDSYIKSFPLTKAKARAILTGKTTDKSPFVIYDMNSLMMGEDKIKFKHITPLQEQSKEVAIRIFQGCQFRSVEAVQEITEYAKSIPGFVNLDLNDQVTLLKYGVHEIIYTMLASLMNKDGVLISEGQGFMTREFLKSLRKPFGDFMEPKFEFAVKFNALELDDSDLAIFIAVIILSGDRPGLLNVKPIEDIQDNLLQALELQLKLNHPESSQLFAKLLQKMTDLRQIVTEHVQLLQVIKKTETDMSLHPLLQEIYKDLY
In kind it is functional.

Bounds are passed on as bounds.

As for `Cc1cc(SC/C=C/C#Cc2ccccc2)ccc1OCC(=O)O`, the values for the EC50 in assay [1] and in assay [2] were 14 µM and 12.1 µM, respectively.

Regarding `Cc1cc(SC/C=C\C(C#Cc2ccccc2)c2ccc(Br)cc2)ccc1OCC(=O)O` (stereo unspecified), the EC50 was more than 10 µM in assay [1], 0.16 µM in assay [2] and more than 10 µM in assay [4]. The compound further showed a %max in assay [3] of more than 24%.

On to `COc1ccc(C#CC(/C=C\CSc2ccc(OCC(=O)O)c(C)c2)c2ccc(-c3ccccc3)cc2)cc1` (stereo unspecified), for which the EC50 is more than 10 µM in assay [1], 0.011 µM in assay [2] and more than 10 µM in assay [4]. In assay [3], this compound yielded a %max of more than 58%.

For the compound `CCO[C@@H](Cc1ccc(OC/C=C(\C#Cc2ccccc2)c2ccccc2)cc1)C(=O)O`, the EC50 in assay [1] and in assay [4] was more than 10 µM in each case.

Take `Cc1cc2cc(C(C#Cc3ccc(C)s3)/C=C\COc3ccc(OCC(=O)O)c(C)c3)ccc2o1` (stereo unspecified): the EC50 was 5.8 µM in assay [1], 0.15 µM in assay [2] and more than 10 µM in assay [4]. The compound also showed a %max in assay [3] of less than 10%.

Consider `Cc1ccc(C#CC(/C=C\COc2ccc(OCC(=O)O)c(C)c2)c2ccc(Br)cc2)s1` (stereo unspecified), for which the EC50 in assay [1] was more than 10 µM; in assay [2] it was 0.22 µM. Moreover, in assay [3], the %max is more than 15%.

Consider `Cc1cc2cc(C(C#Cc3ccc(F)cc3)/C=C\COc3ccc(OCC(=O)O)c(C)c3)ccc2o1` (stereo unspecified), for which the EC50 in assay [1] and in assay [4] was more than 10 µM each time. This compound also registered a %max in assay [3] of more than 41%.

Compound `Cc1cc(OC/C=C(\C#Cc2ccccc2)c2ccccc2)ccc1OCC(=O)O` returned a %max in assay [3] of less than 10%.

In turn, `Cc1cc(SCc2sc(-c3ccc(C(F)(F)F)cc3)nc2C)ccc1OCC(=O)O` returned a %max in assay [3] of 68%.

In the case of `Cc1ccc(-c2ccc(/C(C#Cc3ccccc3)=C/COc3ccc(OCC(=O)O)c(C)c3)cc2)s1`, the EC50 in assay [1] and in assay [4] was more than 10 µM throughout. Further, the %max in assay [3] was more than 60%.

Regarding `Cc1cc(OC/C=C\C(C#Cc2ccc(C(F)(F)F)cc2)c2ccc(Br)cc2)ccc1OCC(=O)O` (stereo unspecified), the EC50 in assay [1] was more than 10 µM; in assay [2] it was 0.13 µM. In assay [3], this compound displayed a %max of more than 19%.

Take `CCO[C@@H](Cc1ccc(OC/C=C/C#Cc2ccccc2)cc1)C(=O)O`: the EC50 stood at 0.01 µM in assay [1], 6.4 µM in assay [2] and 2.6 µM in assay [4].

With `Cc1cc(OC/C=C\C(C#Cc2ccccn2)c2ccc(Br)cc2)ccc1OCC(=O)O` (stereo unspecified), the values for the EC50 in assay [1] and in assay [2] were more than 10 µM and 0.24 µM, respectively. This compound also came in with a %max in assay [3] of more than 22%.

As to `Cc1cc(OC/C=C\C(C#Cc2ccccc2)c2cnc3ccccc3c2)ccc1OCC(=O)O` (stereo unspecified), the EC50 in assay [1] is 4.1 µM; in assay [4], 6.6 µM. The compound further had a %max in assay [3] of 33%.

The compound `Cc1cc(OC/C=C(\C#Cc2ccccc2)c2ccc(Br)cc2)ccc1OCC(=O)O` displayed a %max in assay [3] of less than 10%.

`CN(CCOc1ccc(CC2SC(=O)NC2=O)cc1)c1ccccn1` (stereo unspecified) came in with a %max in assay [3] of more than 24%.

Broadly, the EC50 is the concentration giving half of the maximal effect.
